The source of these data is ChEMBL document CHEMBL1139873, “Bispyridinium dienes: histone deacetylase inhibitors with selective activities” (J Med Chem, 2007).

As a reminder, the IC50 is the concentration at which inhibition is half-maximal. The low end stands for inhibition by little substance, the high end for a need for much substance.

SMILES strings stand for the structures. Activity calls are given as the source filed them. The rule behind the calls is not given here.

The subject of test [1] is U-937. Description: Effect on alpha tubulin acetylation in U937 cells at 1 uM after 24 hrs by Western blot analysis. The class given is functional, cell-based. Particulars: Homo sapiens. A general note: A western blot detects proteins with antibodies after separation by electrophoresis.
The test system of test [2] is U-937. Briefly: Increase in histone H3 acetylation in U937 cells at 5 uM after 24 hrs by Western blot analysis. In kind it is cell-based. Particulars: Homo sapiens.
Test [3] concerns U-937. Briefly: Induction of apoptosis in U937 cells after 30 hrs by FACS analysis. In kind it is functional, cell-based. The settings on record: Homo sapiens. In outline:
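U937 cells in supplemented RPMI were exposed 30 h to compounds dissolved in DMSO (1 or 5 µM). Apoptosis was scored by flow cytometry as the percentage of active caspase 3-positive cells, as the mean of independent duplicates.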

For test [4], the system named is U-937. Description: Effect on alpha tubulin acetylation in U937 cells at 5 uM after 24 hrs by Western blot analysis. The class given is functional, cell-based. Particulars: Homo sapiens.
Test [5] has as its target T1, Histone deacetylase 1 (Homo sapiens, UniProt Q13547). Briefly: Inhibition of HDAC1. In short, it runs like this: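 Purified recombinant HDAC1 was incubated with the acetyl-lysine Fluor de Lys substrate, with or without inhibitor. Developer then released a fluorophore, read by fluorimetry. Four scalar concentrations were tested in quadruplicate to derive the IC50.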

Test [6] relates to U-937. Description: Effect on granulocyte differentiation in U937 cells assessed as CD11c expression at 5 uM after 30 hrs. The class given is functional, cell-based. The settings on record: Homo sapiens. In outline: (§1)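 U937 cells were stained with phycoerythrine-conjugated anti-CD11c for 30 min at 4 °C in the dark, with PE-mouse IgG1 as the staining control. Cells were washed in PBS, taken up in PBS with 0.25 µg/mL propidium iodide and analysed by FACS. PI-positive cells were excluded.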

The target in test [7] is T1, Histone deacetylase 1. Briefly: Inhibition of HDAC1 at 5 uM.
In test [8] the target is Histone deacetylase 4 (Homo sapiens, UniProt P56524). Briefly: Inhibition of HDAC4. In short, it runs like this:
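HDAC4 catalytic fragment (aa 627-1085, C-terminal GST tag, baculovirus-expressed) was used at 2 µg per assay with 1-2 h enzymatic incubation in the fluorimetric deacetylase assay. Four scalar concentrations were tested in quadruplicate, and the IC50 was calculated from fluorescence.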

For test [9], the system named is U-937. Description: Effect on granulocyte differentiation in U937 cells assessed as CD11c expression after 30 hrs. The class given is functional, Homo sapiens. In short, it runs like this:
as §1

In test [10] the test system is U-937. Description: Effect on cell cycle analysis in U937 cells assessed as accumulation at G1 phase after 30 hrs. The settings on record: Homo sapiens. The class given is functional, cell-based. In short, it runs like this:
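U937 cells grown in RPMI with 10% FCS, antibiotics, 10 mM HEPES and 2 mM glutamine at 200 000 cells/mL, then treated 30 h with compounds in DMSO (1 or 5 µM). 2.5 × 10⁵ cells in hypotonic buffer (0.1% Triton X-100, 0.1% sodium citrate, 50 µg/mL propidium iodide, RNAse A), 30 min in the dark. DNA content by flow cytometry; run at least twice.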

T1 sequence (Q13547 whole entry): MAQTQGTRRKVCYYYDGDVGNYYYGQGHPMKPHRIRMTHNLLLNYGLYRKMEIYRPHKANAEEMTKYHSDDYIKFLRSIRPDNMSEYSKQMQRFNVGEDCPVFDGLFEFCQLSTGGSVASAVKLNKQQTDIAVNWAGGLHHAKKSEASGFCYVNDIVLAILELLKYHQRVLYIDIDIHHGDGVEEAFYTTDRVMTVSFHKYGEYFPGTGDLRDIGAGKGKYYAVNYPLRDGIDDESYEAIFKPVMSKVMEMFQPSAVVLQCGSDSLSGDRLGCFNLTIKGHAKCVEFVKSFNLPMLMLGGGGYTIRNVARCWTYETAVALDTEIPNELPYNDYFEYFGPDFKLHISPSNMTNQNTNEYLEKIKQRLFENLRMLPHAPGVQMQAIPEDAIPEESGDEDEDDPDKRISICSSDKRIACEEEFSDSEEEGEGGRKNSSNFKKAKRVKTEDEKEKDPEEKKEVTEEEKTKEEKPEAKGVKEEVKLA
Histone deacetylase 4, sequence (P56524 whole entry, the tested form may be a part): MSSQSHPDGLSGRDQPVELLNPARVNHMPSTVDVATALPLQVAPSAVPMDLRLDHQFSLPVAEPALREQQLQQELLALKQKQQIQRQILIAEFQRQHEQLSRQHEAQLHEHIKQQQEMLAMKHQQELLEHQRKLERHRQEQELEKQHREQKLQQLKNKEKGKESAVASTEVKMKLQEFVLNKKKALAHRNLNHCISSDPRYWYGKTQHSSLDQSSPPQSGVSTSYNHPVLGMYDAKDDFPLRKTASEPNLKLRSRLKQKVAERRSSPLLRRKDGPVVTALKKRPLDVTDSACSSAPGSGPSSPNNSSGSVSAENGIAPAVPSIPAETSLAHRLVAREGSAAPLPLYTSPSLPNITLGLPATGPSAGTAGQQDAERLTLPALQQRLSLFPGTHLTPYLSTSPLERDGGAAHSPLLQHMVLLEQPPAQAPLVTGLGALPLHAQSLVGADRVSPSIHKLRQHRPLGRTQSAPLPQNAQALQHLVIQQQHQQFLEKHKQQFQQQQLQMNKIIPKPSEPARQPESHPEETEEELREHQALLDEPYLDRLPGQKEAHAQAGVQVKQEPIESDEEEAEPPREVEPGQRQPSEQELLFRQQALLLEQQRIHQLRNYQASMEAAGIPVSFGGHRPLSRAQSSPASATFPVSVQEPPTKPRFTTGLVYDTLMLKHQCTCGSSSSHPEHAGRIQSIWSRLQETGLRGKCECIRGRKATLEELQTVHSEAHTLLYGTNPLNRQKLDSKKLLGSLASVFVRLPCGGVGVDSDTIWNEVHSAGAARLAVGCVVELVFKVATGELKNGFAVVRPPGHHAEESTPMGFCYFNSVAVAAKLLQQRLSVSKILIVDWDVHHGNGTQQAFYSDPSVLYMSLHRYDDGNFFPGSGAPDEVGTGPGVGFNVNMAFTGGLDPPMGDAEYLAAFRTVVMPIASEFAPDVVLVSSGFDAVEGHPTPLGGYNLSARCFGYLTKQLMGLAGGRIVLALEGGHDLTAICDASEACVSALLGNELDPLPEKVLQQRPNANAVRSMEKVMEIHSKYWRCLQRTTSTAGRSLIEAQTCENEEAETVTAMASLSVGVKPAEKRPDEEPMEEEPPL

On to `C=CCCCCCC[n+]1cccc(CCCCCCCCCCCCC[n+]2cccc(CCCCC=C)c2)c1`, for which the outcome in [1] and in test [4] was inactive. For the same compound, the result in [2] and in [3] was Active.

As to `C=CCCCCCC[n+]1cccc(CCCCCCCCCCCC[n+]2cccc(CCCCC=C)c2)c1.[Cl-].[I-]`, the values for the half-maximal inhibitory concentration (IC50) in test [5] and in [8] were 530 nM and over 200000 nM, respectively. The outcome in test [1] and in test [4] was inactive. Besides, the outcome in test [2], in test [6], in test [7] and in test [3] was Active. In addition, in test [9], the Activity was 30%.

With `Nc1ccccc1NC(=O)c1ccc(CNC(=O)OCc2cccnc2)cc1`, the result in [1] and in test [4] was inactive. In addition, the result in test [2] was Active.

Take `c1cc2c[n+](c1)CCCCCCCCCCCCCc1ccc[n+](c1)CCCCCCCCCCC2`: the outcome in test [1] and in test [4] was inactive. The result in test [2] was Active.

`C=CCCCCCCc1ccc[n+](CCCCCCCCCCCCc2ccc[n+](CCCCCCC=C)c2)c1.[Cl-].[I-]`: the outcome in test [1] and in [4] was inactive. Besides, the result in [2] and in test [3] was Active. Besides, the Activity in test [9] came to 30%.

As to `C=CCCCCCC[n+]1cccc(CCCCCCCCCCCCC[n+]2cccc(CCCC=C)c2)c1.[Cl-].[I-]`, the outcome in test [1] and in test [4] was inactive. Further, the result in test [2] and in test [3] was Active. In addition, the Activity in [9] was 30%.

As to `O=C(CCCCCCC(=O)Nc1ccccc1)NO`, the result in test [1] and in test [4] was inactive. For the same compound, in [2], the result was Active.

In the case of `c1cc2c[n+](c1)CCCCCCCCCCCCCc1ccc[n+](c1)CCCCCCCCCCCC2`, the result in test [1] and in test [4] was inactive. The outcome in test [2] was Active.

Regarding `C=CCCCCCCc1ccc[n+](CCCCCCCCCCCCCc2ccc[n+](CCCCCCC=C)c2)c1`, the outcome in test [1] and in test [4] was inactive. Further, the outcome in [2] and in test [3] was Active.

As for `c1cc2c[n+](c1)CCCCCCCCCCCCCCc1ccc[n+](c1)CCCCCCCCCCCC2`, the result in test [1] and in test [4] was inactive.

On to `c1cc2c[n+](c1)CCCCCCCCCCCCc1ccc[n+](c1)CCCCCCCCCCCC2`, for which the result in test [1] and in [4] was inactive.

For `c1cc2c[n+](c1)CCCCCCCCCCCCc1ccc[n+](c1)CCCCCCCCCCC2`, the outcome in test [1] and in test [4] was inactive.

`C=CCCCCCC[n+]1cccc(CCCCCCCCCCCC[n+]2cccc(CCCC=C)c2)c1.[Cl-].[I-]`: the IC50 is 1880 nM in test [5] and 540 nM in test [8]. The result in test [1] and in [4] was inactive. Further, the outcome in [10], in [2] and in test [3] was Active. Besides, in test [9], the Activity came out at 30%.

As to `c1cc2c[n+](c1)CCCCCCCCCCCCCCc1ccc[n+](c1)CCCCCCCCCCCCC2`, the result in test [1] and in test [4] was inactive.
